# Measured values from ChEMBL document CHEMBL4177595, “Design and synthesis of a novel series of orally active, selective somatostatin receptor 2 agonists for the treatment of type 2 diabetes” (Bioorg Med Chem, 2017).
# pIC50: −log10 of the molar value.
# Assays:
# [1] = biological target: Somatostatin receptor type 2 (Homo sapiens, UniProt P30874); test: Displacement of [125I]somatostatin-14 (Tyr11) from human SSTR2 expressed in CHO dhfr cell membranes after 60 mins by TopCount scintillation counting method
# Somatostatin receptor type 2, sequence (P30874 whole entry): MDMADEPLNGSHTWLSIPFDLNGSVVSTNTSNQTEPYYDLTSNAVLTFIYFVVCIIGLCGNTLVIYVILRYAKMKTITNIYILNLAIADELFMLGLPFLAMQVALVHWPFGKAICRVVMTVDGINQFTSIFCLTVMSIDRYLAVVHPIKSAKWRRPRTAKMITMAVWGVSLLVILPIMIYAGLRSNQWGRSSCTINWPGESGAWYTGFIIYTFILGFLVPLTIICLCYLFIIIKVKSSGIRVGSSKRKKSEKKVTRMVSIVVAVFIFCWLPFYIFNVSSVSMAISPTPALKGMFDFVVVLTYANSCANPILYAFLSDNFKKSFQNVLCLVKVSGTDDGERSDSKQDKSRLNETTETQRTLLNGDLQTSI
# Procedure, shortened: (§1)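 Membrane fractions were prepared from CHO dhfr- cells stably transfected with each human SSTR subtype, with a high-expressing single colony selected for each. Membranes in 25 mM Tris-HCl pH 7.4 with 0.1% BSA, EDTA and protease inhibitors were incubated with 50 pM [125I]SST-14 (Tyr11) and a range of compound concentrations for 60 min at room temperature. Excess SST-14 defined nonspecific binding. Samples were filtered on PEI-soaked GF/B filters before counting. IC50 came from pseudo-Hill fitting.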
# [2] = Lipophilicity, log D of the compound; assay type: physicochemical; settings: octanol/water
# HepG2 = test: Induction of phospholipidosis in human HepG2 cells up to 50 uM after 24 hrs by NBD-PE fluorophore-based assay relative to amiodarone; assay type: cell-based; settings: hepg2, 24 h
# [3] = biological target: Somatostatin receptor type 5 (Homo sapiens, UniProt P35346); test: Displacement of [125I]somatostatin-14 (Tyr11) from human SSTR5 expressed in CHO dhfr cell membranes after 60 mins by TopCount scintillation counting method; procedure, shortened: as §1
# Somatostatin receptor type 5, sequence (P35346 whole entry): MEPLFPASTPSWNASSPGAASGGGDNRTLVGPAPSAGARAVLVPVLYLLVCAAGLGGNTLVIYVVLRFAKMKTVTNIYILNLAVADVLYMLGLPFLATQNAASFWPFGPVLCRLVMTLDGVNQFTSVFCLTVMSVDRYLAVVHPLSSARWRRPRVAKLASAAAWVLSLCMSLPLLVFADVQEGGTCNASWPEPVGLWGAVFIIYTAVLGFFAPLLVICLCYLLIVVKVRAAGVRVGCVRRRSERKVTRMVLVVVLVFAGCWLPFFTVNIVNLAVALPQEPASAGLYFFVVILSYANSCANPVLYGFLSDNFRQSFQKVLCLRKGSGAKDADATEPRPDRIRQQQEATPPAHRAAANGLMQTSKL
# [4] = biological target: Somatostatin receptor type 1 (Homo sapiens, UniProt P30872); test: Displacement of [125I]somatostatin-14 (Tyr11) from human SSTR1 expressed in CHO dhfr cell membranes after 60 mins by TopCount scintillation counting method; procedure, shortened: as §1
# Somatostatin receptor type 1, sequence (P30872 whole entry): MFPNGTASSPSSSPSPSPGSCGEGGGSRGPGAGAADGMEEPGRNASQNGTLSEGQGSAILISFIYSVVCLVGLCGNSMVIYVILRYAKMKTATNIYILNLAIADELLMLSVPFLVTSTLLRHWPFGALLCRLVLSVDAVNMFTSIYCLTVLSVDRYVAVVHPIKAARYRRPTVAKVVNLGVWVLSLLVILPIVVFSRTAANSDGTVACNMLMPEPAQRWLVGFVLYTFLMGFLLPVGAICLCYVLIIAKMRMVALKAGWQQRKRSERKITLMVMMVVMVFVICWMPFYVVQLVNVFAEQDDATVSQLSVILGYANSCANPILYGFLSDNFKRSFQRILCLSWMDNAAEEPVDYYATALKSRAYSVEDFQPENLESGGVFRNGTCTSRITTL
# [5] = biological target: Somatostatin receptor type 3 (Homo sapiens, UniProt P32745); test: Displacement of [125I]somatostatin-14 (Tyr11) from human SSTR3 expressed in CHO dhfr cell membranes after 60 mins by TopCount scintillation counting method; procedure, shortened: as §1
# Somatostatin receptor type 3, sequence (P32745 whole entry): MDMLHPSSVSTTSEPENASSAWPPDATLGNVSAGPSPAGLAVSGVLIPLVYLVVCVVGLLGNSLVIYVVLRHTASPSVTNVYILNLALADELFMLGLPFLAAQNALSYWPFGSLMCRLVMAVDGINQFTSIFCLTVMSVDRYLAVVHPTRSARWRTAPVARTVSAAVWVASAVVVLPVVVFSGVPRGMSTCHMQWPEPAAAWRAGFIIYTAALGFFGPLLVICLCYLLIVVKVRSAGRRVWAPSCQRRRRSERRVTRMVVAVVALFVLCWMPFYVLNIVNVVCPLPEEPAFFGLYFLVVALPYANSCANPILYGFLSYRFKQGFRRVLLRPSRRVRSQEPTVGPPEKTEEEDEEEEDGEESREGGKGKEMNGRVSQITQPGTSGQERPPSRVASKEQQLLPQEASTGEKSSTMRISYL
# [6] = biological target: Somatostatin receptor type 4 (Homo sapiens, UniProt P31391); test: Displacement of [125I]somatostatin-14 (Tyr11) from human SSTR4 expressed in CHO dhfr cell membranes after 60 mins by TopCount scintillation counting method; procedure, shortened: as §1
# Somatostatin receptor type 4, sequence (P31391 whole entry): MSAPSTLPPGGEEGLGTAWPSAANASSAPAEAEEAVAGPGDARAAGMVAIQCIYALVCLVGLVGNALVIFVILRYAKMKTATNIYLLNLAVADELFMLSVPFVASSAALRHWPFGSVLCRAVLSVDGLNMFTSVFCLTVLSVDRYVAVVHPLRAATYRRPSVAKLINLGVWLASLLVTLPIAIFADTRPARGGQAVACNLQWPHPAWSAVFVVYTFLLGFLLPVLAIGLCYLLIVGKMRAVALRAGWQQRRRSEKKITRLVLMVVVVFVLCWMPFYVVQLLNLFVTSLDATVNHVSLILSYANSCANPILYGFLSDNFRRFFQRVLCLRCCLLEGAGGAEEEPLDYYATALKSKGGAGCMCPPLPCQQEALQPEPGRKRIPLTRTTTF
# [7] = Plasma concentration in Sprague-Dawley rat at 0.3 mg/kg, iv after 5 mins; assay type: ADME, organism-based
# [8] = AUC in Sprague-Dawley rat at 0.3 mg/kg, iv after 1 hr; assay type: ADME, organism-based; design: time < 1 hr, dose 0.3 mg/kg, route intravenous; settings: in vivo
# [9] = MRT in Sprague-Dawley rat at 0.3 mg/kg, iv; assay type: ADME, organism-based; settings: in vivo
# [10] = Volume of distribution at steady state in Sprague-Dawley rat at 0.3 mg/kg, iv after 1 hr; assay type: ADME, organism-based; settings: in vivo, read-out: Vdss
# [11] = Total clearance in Sprague-Dawley rat at 0.3 mg/kg, iv after 1 hr; assay type: ADME, organism-based; settings: in vivo
# [12] = Cmax in Sprague-Dawley rat at 1 mg/kg, po after 1 hr; assay type: ADME, organism-based; design: dose 1 mg/kg, route oral; settings: in vivo
# [13] = AUC in Sprague-Dawley rat at 1 mg/kg, po after 1 hr; assay type: ADME, organism-based; design: time < 1 hr, dose 1 mg/kg, route oral; settings: in vivo
# [14] = MRT in Sprague-Dawley rat at 1 mg/kg, po; assay type: ADME, organism-based; settings: in vivo
# [15] = Oral bioavailability in Sprague-Dawley rat at 1 mg/kg after 1 hr; assay type: ADME, organism-based; settings: in vivo
# [16] = Tmax in Sprague-Dawley rat at 1 mg/kg, po after 1 hr; assay type: ADME, organism-based; settings: in vivo
# Rattus norvegicus [17] = species on record: Rattus norvegicus; test: Inhibition of hypoglycemia-induced glucagon secretion in Sprague-Dawley rat pretreated for 1 hr followed by insulin addition measured after 30 mins post insulin secretion by radioimmunoassay; assay type: functional
# Procedure, shortened: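 SD rats were given compound orally, then insulin 2 IU/kg s.c. 1 h after dosing. Tail-vein blood was drawn 30 min after insulin, and plasma glucagon was measured by radioimmunoassay. Values are means ± SD (n = 6), compared with vehicle by one-tailed Williams' test. ED50 was derived from the dose-response.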
# Rattus norvegicus [18] = species on record: Rattus norvegicus; test: Antidiabetic activity in Wistar rat type 2 diabetic model assessed as inhibition of glucose excursion up to 60 mins by meal tolerance test; assay type: functional; settings: 1 h, read-out: MED
# Procedure, shortened: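 Female Wistar fatty rats were fasted overnight and then dosed orally with vehicle or compound, followed by a liquid meal challenge (20 kcal/kg). Plasma glucose was followed over time. The read-out was AUC of delta plasma glucose, and a minimum effective dose was determined.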
SMILES,pIC50 [1],logD [2],Activity (HepG2),also measured
CCOc1ccc(CN(C)C)cc1NC(=O)[C@H](NC(=O)N1CCC(C(=O)c2nccs2)CC1)[C@@H](C)c1c[nH]c2ccccc12,8.70,1.35,74%,–
C[C@@H](c1c[nH]c2ccccc12)[C@@H](NC(=O)N1CCN(C(=O)C(C)(C)C)CC1)C(=O)Nc1cc(CN(C)C)ccc1OC(F)(F)F,8.55,2.18,48%,–
CCOc1ccc(CN(C)C)cc1NC(=O)[C@H](NC(=O)N1CCN(c2ccc(F)cc2)CC1)[C@@H](C)c1c[nH]c2ccccc12,9.70,2.22,99%,–
C[C@@H](c1c[nH]c2ccccc12)[C@@H](NC(=O)N1CCN(c2ccc(F)cc2)C(=O)C1)C(=O)Nc1cc(CN(C)C)ccc1OC(F)(F)F,9.28,2.73,50%,–
CC(=O)c1ccc(CN(C)C)cc1NC(=O)[C@H](NC(=O)N1CCN(c2ccc(F)cc2)C(=O)C1)[C@@H](C)c1c[nH]c2ccccc12,9.51,1.59,37%,–
CCOc1ccc(CN(C)C)cc1NC(=O)[C@H](NC(=O)N1CCC(c2ccccc2)CC1)[C@@H](C)c1c[nH]c2ccccc12,9.70,3,111%,pIC50 [3]: < 7.00
CCOc1ccc(CN(C)C)cc1NC(=O)[C@H](NC(=O)N1CCN(C(=O)C(C)(C)C)CC1)[C@@H](C)c1c[nH]c2ccccc12,8.64,1.09,38%,–
CC(=O)c1ccc(CN(C)C)cc1NC(=O)[C@H](NC(=O)N1CCN(c2ccc(F)cc2C)C(=O)C1)[C@@H](C)c1c[nH]c2ccccc12,9.62,1.81,30%,–
CCOc1ccc(CN(C)C)cc1NC(=O)[C@H](NC(=O)N1CCN(c2ccc(F)cc2C)C(=O)C1)[C@@H](C)c1c[nH]c2ccccc12,9.70,1.86,47%,–
CCOc1ccc(CN(C)C)cc1NC(=O)[C@H](NC(=O)N1CCC(C(=O)c2ccccn2)CC1)[C@@H](C)c1c[nH]c2ccccc12,8.59,1.57,81%,–
CCOc1ccc(CN(C)C)cc1NC(=O)[C@H](NC(=O)N1CCN(c2ccc(F)cc2)C(=O)C1)[C@@H](C)c1c[nH]c2ccccc12,9.70,1.65,36%,–
Cc1cc(F)ccc1N1CCN(C(=O)N[C@@H](C(=O)Nc2cc(CN(C)C)ccc2OC(F)(F)F)[C@@H](C)c2c[nH]c3ccccc23)CC1=O,9.57 to 9.77,2.95,58%,pIC50 [4]: 5.29; pIC50 [5]: 6.44; pIC50 [6]: 7.00; pIC50 [3]: 5.77; concentration at 5 min [7]: 194 ng/mL; AUC at 1 h [8]: 119 ng·h/mL; MRT [9]: 2.57 h; Vd [10]: 6.63 L/kg; clearance [11]: 43.5 mL/min/kg; Cmax [12]: 10.3 ng/mL; AUC at 1 h [13]: 22.9 ng·h/mL; MRT [14]: 5.69 h; bioavailability [15]: 5.8%; Tmax [16]: 0.83 h; ED50 (Rattus norvegicus [17]): 1.1 mg/kg; minimal effective dose (Rattus norvegicus [18]): 3 mg/kg
CCCCc1oc2ccccc2c1C(=O)c1cc(I)c(OCCN(CC)CC)c(I)c1 [AMIODARONE],–,–,100%,–

# Now from value to compound, other results behind:
pIC50 [1],logD [2],SMILES,Activity (HepG2),also measured
8.68,0.73,CCOc1ccc(CN(C)C)cc1NC(=O)[C@H](NC(=O)N1CCN(C(=O)C2CCC2)CC1)[C@@H](C)c1c[nH]c2ccccc12,32%,–
8.74,1.04,CC(=O)c1ccc(CN(C)C)cc1NC(=O)[C@H](NC(=O)N1CCN(C(=O)C2CCC2)CC1)[C@@H](C)c1c[nH]c2ccccc12,46%,–
9.01,0.68,CC(=O)c1ccc(CN(C)C)cc1NC(=O)[C@H](NC(=O)N1CCN(C(=O)C(C)(C)C)CC1)[C@@H](C)c1c[nH]c2ccccc12,36%,–
8.64,1.14,CCOc1ccc(CN(C)C)cc1NC(=O)[C@H](NC(=O)N1CCC(C(=O)c2ccco2)CC1)[C@@H](C)c1c[nH]c2ccccc12,54%,–
8.96,1.5,CCOc1ccc(CN(C)C)cc1NC(=O)[C@H](NC(=O)N1CCC(C(=O)C(C)C)CC1)[C@@H](C)c1c[nH]c2ccccc12,63%,–
9.24,1.89,CCOc1ccc(CN(C)C)cc1NC(=O)[C@H](NC(=O)N1CCC(C(=O)c2cccs2)CC1)[C@@H](C)c1c[nH]c2ccccc12,98%,–
9.17,1.84,CC(=O)c1ccc(CN(C)C)cc1NC(=O)[C@H](NC(=O)N1CCC(C(=O)c2cccs2)CC1)[C@@H](C)c1c[nH]c2ccccc12,91%,–
9.22,1.55,CCOc1ccc(CN(C)C)cc1NC(=O)[C@H](NC(=O)N1CCC(C(=O)C2CCC2)CC1)[C@@H](C)c1c[nH]c2ccccc12,75%,–
8.70,1.44,CC(=O)c1ccc(CN(C)C)cc1NC(=O)[C@H](NC(=O)N1CCC(C(=O)C(C)C)CC1)[C@@H](C)c1c[nH]c2ccccc12,58%,–
9.16,1.5,CC(=O)c1ccc(CN(C)C)cc1NC(=O)[C@H](NC(=O)N1CCC(C(=O)C2CCC2)CC1)[C@@H](C)c1c[nH]c2ccccc12,84%,–
9.05,2.01,CCOc1ccc(CN(C)C)cc1NC(=O)[C@H](NC(=O)N1CCC(C(=O)CC(C)C)CC1)[C@@H](C)c1c[nH]c2ccccc12,76%,–
